Data published in ChEMBL document CHEMBL5678805, “Intermittent administration of MEK inhibitor GDC-0973 plus PI3K inhibitor GDC-0941 triggers robust apoptosis and tumor growth inhibition” (Cancer Res, 2012).
The source made the active and inactive calls. No cut-off for these calls is given here.

Experiments:
[1] = tested on: NCI-H441; assay: Antitumor activity against human NCI-H441 cells harboring KRAS G12V/TP53 R158L/MET high mutant xenografted in mouse assessed as tumor growth inhibition at 5 mg/kg, po; type: functional; settings: read-out: TGI
In short: (§1)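 Human tumor xenografts in mice were dosed orally at the indicated mg/kg. Tumor volume was measured with calipers as (L×W×W)/2. %TGI = 100 × [1 − (AUC treatment/d)/(AUC vehicle/d)], using the area under the fitted tumor-growth curve per day for each dose group relative to vehicle.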

[2] = Antitumor activity against human MOLM16 cells harboring FLT3 T227M mutant xenografted in mouse assessed as tumor growth inhibition at 2.5 mg/kg, po; type: functional, MOLM-16; settings: read-out: TGI; in short: as §1
[3] = tested on: A-375; assay: Antitumor activity against human A-375 cells harboring BRAF V600E/CDKN2A E61 mutant xenografted in mouse assessed as tumor growth inhibition at 2.5 mg/kg, po; type: functional; settings: A-375, read-out: TGI
In short: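 Mice carrying human tumor xenografts dosed orally once daily for 21 consecutive days. Tumor volume measured by calipers as (L×W×W)/2. %TGI = 100×[1 − AUC(treatment/day)/AUC(vehicle/day)], using the area under the fitted growth curve relative to vehicle.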

[4] = target: Serine/threonine-protein kinase WNK2 (Homo sapiens, UniProt Q9Y3S1); assay: Inhibition of WNK2 (unknown origin)
[5] = Antitumor activity against human A375.X1 cells xenografted in mouse assessed as tumor growth inhibition at 15 mg/kg, po administered every third day for 21 days; type: functional; settings: A375.X1, 504 h, time 21 day, read-out: TGI
In short: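 Human tumor xenografts in mice. Drugs given orally, as single agents or combined with the PI3K inhibitor. Schedules were daily (QD) or every third day (Q3D) over 21 days. Tumor volume was measured by caliper as (L×W×W)/2. %TGI = 100×[1 − AUC(treatment/d)/AUC(vehicle/d)] from fitted growth curves, with group means. Tumor lysates were immunoblotted for pS6.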

[6] = tested on: A2058; assay: Antitumor activity against human A2058 cells harboring BRAF V600E/PTEN deletion mutant xenografted in mouse assessed as suppression of ERK phosphorylation at 15 mg/kg, po administered every third day for 21 days and measured after 72 hrs post dose in presence of 4-(2-(1H-indazol-4-yl)-6-((4-(methylsulfonyl)piperazin-1-yl)methyl)thieno[3,2-d]pyrimidin-4-yl)morpholine by Western blot analysis; type: functional, organism-based; settings: time 576.0 hrs
[7] = target: Tyrosine-protein kinase ABL1 (Homo sapiens, UniProt P00519); assay: Inhibition of Abl (unknown origin)
Sequence of Tyrosine-protein kinase ABL1 (P00519 whole entry): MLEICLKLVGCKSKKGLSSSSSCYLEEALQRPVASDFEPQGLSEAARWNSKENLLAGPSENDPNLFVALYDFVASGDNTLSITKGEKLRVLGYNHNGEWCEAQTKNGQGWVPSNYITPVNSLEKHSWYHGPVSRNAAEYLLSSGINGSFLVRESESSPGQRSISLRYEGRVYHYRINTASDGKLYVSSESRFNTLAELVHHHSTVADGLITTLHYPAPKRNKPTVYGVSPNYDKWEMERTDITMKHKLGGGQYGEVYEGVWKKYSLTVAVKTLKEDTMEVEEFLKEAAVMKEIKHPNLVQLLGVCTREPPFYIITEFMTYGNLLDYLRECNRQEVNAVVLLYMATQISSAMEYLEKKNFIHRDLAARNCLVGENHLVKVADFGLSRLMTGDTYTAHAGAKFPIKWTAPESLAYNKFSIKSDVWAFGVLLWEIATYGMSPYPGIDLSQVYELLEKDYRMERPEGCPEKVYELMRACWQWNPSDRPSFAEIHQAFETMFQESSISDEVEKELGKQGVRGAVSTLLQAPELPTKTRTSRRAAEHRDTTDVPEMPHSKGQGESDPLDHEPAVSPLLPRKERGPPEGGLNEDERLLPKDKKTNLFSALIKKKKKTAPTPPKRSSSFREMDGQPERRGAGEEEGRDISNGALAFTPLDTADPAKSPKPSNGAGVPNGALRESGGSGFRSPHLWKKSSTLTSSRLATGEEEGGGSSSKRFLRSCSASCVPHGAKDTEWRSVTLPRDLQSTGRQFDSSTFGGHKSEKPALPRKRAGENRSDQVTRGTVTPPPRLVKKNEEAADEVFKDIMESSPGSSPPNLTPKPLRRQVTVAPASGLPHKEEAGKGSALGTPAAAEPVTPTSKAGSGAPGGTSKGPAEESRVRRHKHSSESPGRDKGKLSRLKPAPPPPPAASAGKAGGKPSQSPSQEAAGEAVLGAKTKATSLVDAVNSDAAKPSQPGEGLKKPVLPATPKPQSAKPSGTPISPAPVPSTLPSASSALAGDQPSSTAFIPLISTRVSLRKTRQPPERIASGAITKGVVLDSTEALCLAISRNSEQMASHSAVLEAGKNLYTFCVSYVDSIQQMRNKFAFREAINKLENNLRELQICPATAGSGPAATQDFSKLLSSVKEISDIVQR

[8] = tested on: 888-mel; assay: Upregulation of Bim level in human 888-mel cells preincubated with compound for 24 hrs followed by compound washout and measured after 2 hrs in presence of 4-(2-(1H-indazol-4-yl)-6-((4-(methylsulfonyl)piperazin-1-yl)methyl)thieno[3,2-d]pyrimidin-4-yl)morpholine by immunoblotting analysis; type: functional, cell-based
[9] = tested on: A2058; assay: Inhibition of PI3K/MEK signaling pathway in human A2058 cells assessed as decrease in ERK phosphorylation by incubated for 24 hrs by Western blot analysis; type: cell-based
[10] = Antitumor activity against human A2058-X1 cells harboring BRAF V600E/PTEN L112Q/V175/TP53 V274F mutant xenografted in mouse assessed as tumor growth inhibition at 10 mg/kg, po; type: functional; settings: A2058-X1, read-out: TGI
In short: (§2)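 Single-agent dose ranging in human tumor xenograft mice at 2.5, 5 or 10 mg/kg oral. Tumor volume was measured by caliper as (L×W×W)/2. %TGI = 100×[1 − AUC(treatment/d)/AUC(vehicle/d)] from the fitted growth curve per dose group, relative to vehicle.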

[11] = tested on: A2058; assay: Antiproliferative activity against human A2058 cells assessed reduction in cell viability incubated for 4 days in presence of 4-(2-(1H-indazol-4-yl)-6-((4-(methylsulfonyl)piperazin-1-yl)methyl)thieno[3,2-d]pyrimidin-4-yl)morpholine by celltiter-glo assay; type: functional; settings: time 4 day
In short: (§3)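 4-day CellTiter-Glo viability read-out on melanoma lines, cells exposed to increasing concentrations of each inhibitor alone and in combination.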

[12] = tested on: Hs 294T; assay: Antiproliferative activity against human Hs294T cells assessed reduction in cell viability incubated for 4 days in presence of 4-(2-(1H-indazol-4-yl)-6-((4-(methylsulfonyl)piperazin-1-yl)methyl)thieno[3,2-d]pyrimidin-4-yl)morpholine by celltiter-glo assay; type: functional; settings: time 4 day; in short: as §3
[13] = tested on: 888-mel; assay: Inhibition of ERK phosphorylation in human 888-mel cells preincubated for 24 hrs followed by compound washout and measured after 2 hrs in presence of 4-(2-(1H-indazol-4-yl)-6-((4-(methylsulfonyl)piperazin-1-yl)methyl)thieno[3,2-d]pyrimidin-4-yl)morpholine by immunoblotting analysis; type: cell-based
In short: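 The medium was then exchanged to remove compound. Lysates were prepared 2 and 24 h after washout and immunoblotted for cleaved PARP, p-AKT and p-ERK using HRP secondary antibody and ECL.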

[14] = target: MAP kinase-activated protein kinase 2 (Homo sapiens, UniProt P49137); assay: Inhibition of MAPKAP2 (unknown origin)
Sequence of MAP kinase-activated protein kinase 2 (P49137 whole entry): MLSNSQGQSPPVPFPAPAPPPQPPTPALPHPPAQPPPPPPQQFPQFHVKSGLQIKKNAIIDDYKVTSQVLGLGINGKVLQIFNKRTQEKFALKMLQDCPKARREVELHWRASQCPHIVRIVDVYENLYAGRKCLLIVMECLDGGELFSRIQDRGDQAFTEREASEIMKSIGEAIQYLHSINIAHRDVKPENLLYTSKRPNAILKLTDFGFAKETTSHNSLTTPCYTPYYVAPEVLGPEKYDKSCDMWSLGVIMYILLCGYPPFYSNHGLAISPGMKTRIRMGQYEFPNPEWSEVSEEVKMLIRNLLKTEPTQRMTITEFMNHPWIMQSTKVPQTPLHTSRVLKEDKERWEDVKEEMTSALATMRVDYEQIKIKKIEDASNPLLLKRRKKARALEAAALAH

[15] = target: Receptor tyrosine-protein kinase erbB-2 (Homo sapiens, UniProt P04626); assay: Inhibition of ErbB2 (unknown origin)
[16] = target: Casein kinase I; assay: Inhibition of CK1 (unknown origin); type: protein assay, Homo sapiens
[17] = target: CDK6/cyclin D3 (Homo sapiens, UniProt Q00534); assay: Inhibition of CDK6/cyclinD3 (unknown origin); type: protein-complex assay
[18] = tested on: SK-OV-3; assay: Antitumor activity against human SK-OV-3 cells harboring FBXW7 R505L and CDKN2A mutant xenografted in mouse assessed as tumor growth inhibition at 10 mg/kg, po; type: functional; settings: read-out: TGI; in short: as §1
[19] = target: Vascular endothelial growth factor receptor 3 (Homo sapiens, UniProt P35916); assay: Inhibition of Flt4 (unknown origin)
Sequence of Vascular endothelial growth factor receptor 3 (P35916 whole entry): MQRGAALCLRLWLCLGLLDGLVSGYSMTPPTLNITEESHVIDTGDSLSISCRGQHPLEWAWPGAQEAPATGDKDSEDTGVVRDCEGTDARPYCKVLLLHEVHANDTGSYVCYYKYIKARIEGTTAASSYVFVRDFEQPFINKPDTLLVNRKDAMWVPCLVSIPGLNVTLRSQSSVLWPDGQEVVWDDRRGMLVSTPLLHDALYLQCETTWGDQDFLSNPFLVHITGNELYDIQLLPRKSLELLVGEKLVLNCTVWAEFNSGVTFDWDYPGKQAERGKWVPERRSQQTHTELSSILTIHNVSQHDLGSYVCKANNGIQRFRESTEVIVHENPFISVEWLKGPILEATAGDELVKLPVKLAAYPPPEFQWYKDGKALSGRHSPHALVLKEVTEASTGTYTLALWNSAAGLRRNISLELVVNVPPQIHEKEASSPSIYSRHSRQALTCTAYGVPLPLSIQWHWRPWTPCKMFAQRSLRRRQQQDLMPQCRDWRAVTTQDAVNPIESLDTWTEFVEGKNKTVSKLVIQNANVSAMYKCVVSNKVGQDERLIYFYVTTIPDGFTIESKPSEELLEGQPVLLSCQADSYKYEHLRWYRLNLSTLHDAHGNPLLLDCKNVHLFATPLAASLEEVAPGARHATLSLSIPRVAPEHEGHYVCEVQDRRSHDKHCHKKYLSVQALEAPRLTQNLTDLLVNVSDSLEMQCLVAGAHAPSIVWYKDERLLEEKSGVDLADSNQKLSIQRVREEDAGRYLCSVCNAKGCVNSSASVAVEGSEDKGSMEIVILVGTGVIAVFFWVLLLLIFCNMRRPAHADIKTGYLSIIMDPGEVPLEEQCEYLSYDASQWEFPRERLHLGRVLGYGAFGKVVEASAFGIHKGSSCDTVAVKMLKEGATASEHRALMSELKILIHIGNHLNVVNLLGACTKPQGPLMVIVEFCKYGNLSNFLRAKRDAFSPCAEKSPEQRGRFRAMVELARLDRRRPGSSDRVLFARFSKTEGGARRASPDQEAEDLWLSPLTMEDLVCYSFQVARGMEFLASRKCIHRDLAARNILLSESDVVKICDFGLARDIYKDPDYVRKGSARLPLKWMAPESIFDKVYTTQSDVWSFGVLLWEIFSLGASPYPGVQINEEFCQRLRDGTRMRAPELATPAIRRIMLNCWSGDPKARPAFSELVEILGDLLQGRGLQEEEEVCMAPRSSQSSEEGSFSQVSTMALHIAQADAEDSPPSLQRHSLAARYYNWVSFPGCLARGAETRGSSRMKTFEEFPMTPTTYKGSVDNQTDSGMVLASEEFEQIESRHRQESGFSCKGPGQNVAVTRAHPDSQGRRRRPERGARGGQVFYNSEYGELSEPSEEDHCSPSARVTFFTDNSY

[20] = target: Serine/threonine-protein kinase B-raf (Homo sapiens, UniProt P15056, V600E); assay: Inhibition of B-RAF V600E (unknown origin)
Sequence of Serine/threonine-protein kinase B-raf (P15056 2-766 V600E limits assumed): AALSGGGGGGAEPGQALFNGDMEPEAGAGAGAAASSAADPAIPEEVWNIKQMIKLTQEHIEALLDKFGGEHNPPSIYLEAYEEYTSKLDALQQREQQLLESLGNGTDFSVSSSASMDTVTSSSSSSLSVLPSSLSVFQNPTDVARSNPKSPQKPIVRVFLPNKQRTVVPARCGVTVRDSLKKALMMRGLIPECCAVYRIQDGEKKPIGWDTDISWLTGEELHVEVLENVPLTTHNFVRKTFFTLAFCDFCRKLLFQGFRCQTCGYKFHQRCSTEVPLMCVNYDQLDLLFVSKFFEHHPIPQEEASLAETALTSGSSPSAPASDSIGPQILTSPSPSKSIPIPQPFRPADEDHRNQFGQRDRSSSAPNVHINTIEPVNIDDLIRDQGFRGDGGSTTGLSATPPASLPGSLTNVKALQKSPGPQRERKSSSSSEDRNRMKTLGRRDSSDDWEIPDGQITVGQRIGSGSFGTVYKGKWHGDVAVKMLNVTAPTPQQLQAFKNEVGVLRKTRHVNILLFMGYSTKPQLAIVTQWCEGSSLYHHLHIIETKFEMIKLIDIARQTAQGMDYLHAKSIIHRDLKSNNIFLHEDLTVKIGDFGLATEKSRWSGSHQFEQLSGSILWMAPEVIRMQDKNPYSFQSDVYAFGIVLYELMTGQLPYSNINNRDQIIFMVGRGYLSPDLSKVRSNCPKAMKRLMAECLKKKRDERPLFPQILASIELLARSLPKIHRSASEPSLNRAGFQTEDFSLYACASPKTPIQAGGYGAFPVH

[21] = target: Serine/threonine-protein kinase MARK1 (Homo sapiens, UniProt Q9P0L2); assay: Inhibition of MARK1 (unknown origin)
Sequence of Serine/threonine-protein kinase MARK1 (Q9P0L2 whole entry): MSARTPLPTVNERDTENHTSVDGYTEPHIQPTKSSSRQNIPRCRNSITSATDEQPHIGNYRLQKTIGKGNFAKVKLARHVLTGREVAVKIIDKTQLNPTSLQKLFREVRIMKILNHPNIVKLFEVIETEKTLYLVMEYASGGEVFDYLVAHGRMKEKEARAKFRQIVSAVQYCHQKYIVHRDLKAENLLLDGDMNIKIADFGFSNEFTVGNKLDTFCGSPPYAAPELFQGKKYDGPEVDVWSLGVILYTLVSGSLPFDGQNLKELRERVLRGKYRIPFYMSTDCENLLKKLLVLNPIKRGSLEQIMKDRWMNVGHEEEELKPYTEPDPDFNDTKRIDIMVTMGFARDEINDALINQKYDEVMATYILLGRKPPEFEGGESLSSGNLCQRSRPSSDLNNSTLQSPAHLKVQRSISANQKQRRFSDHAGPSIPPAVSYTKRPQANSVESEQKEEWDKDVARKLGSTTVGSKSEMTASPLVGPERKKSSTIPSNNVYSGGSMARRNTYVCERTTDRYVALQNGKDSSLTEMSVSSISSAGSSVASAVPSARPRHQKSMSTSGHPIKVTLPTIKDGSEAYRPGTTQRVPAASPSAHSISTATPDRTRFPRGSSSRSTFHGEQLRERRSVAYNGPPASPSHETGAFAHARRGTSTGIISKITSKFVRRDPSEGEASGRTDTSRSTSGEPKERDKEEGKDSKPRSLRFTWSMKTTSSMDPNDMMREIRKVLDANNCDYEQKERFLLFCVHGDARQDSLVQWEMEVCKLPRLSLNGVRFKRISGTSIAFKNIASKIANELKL

[22] = target: Mast/stem cell growth factor receptor Kit (Homo sapiens, UniProt P10721); assay: Inhibition of Kit (unknown origin)
[23] = tested on: SK-OV-3; assay: Antitumor activity against human SK-OV-3 cells harboring FBXW7 R505L and CDKN2A mutant xenografted in mouse assessed as tumor growth inhibition at 5 mg/kg, po; type: functional; settings: read-out: TGI; in short: as §1
[24] = tested on: A2058; assay: Antitumor activity against human A2058 cells harboring BRAF V600E/PTEN deletion mutant xenografted in mouse assessed as decrease in tumor volume at 1.5 mg/kg, po administered once daily for 21 days in presence of GDC-0980 by digital calipers analysis; type: functional, organism-based; settings: time 21.0 day
[25] = tested on: KP-4; assay: Antitumor activity against human KP-4 cells harboring KRAS G12D mutant xenografted in mouse assessed as tumor growth inhibition at 5 mg/kg, po; type: functional; settings: read-out: TGI; in short: as §2
[26] = target: Tyrosine-protein kinase ZAP-70 (Homo sapiens, UniProt P43403); assay: Inhibition of ZAP70 (unknown origin)
[27] = target: Calcium/calmodulin-dependent protein kinase type II subunit alpha (Homo sapiens, UniProt Q9UQM7); assay: Inhibition of CamK2a (unknown origin)
Sequence of Calcium/calmodulin-dependent protein kinase type II subunit alpha (Q9UQM7 whole entry): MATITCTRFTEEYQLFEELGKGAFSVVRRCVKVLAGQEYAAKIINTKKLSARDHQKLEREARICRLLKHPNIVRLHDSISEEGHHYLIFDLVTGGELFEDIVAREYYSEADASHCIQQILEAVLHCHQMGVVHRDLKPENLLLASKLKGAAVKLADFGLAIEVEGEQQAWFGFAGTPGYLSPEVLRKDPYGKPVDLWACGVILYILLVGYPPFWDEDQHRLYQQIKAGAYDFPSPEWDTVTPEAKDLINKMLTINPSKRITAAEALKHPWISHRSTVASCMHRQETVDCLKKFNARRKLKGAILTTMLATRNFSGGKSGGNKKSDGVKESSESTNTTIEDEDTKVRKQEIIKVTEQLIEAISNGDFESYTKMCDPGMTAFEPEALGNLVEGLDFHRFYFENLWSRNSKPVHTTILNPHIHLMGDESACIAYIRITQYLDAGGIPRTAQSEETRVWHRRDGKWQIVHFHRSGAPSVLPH

[28] = target: Glycogen synthase kinase-3 beta (Homo sapiens, UniProt P49841); assay: Inhibition of GSK3beta (unknown origin)
[29] = tested on: NCI-H441; assay: Antitumor activity against human NCI-H441 cells harboring KRAS G12V/TP53 R158L/MET high mutant xenografted in mouse assessed as tumor growth inhibition at 10 mg/kg, po; type: functional; settings: read-out: TGI; in short: as §1

IC50 [4]: > 10 µM | IC50 [7]: > 10 µM | IC50 [14]: > 10 µM | IC50 [15]: > 10 µM | IC50 [16]: > 10 µM | IC50 [17]: > 10 µM | IC50 [19]: > 10 µM | IC50 [20]: > 10 µM | IC50 [21]: > 10 µM | IC50 [22]: > 10 µM | IC50 [26]: > 10 µM | IC50 [27]: > 10 µM | IC50 [28]: > 10 µM
Structure (SMILES): O=C(c1ccc(F)c(F)c1Nc1ccc(I)cc1F)N1CC(O)([C@@H]2CCCCN2)C1 [COBIMETINIB]
inhibition in vivo at 5 mg/kg [1]: 59% | inhibition in vivo at 2.5 mg/kg [2]: 7% | inhibition in vivo at 2.5 mg/kg [3]: 98% | inhibition in vivo at 15 mg/kg [5]: 75% | Activity [6]: Active | Activity [8]: Active | inhibition [9]: Active | inhibition in vivo at 10 mg/kg [10]: 61% | Activity [11]: 60% | Activity [12]: 60% | inhibition [13]: Active | inhibition in vivo at 10 mg/kg [18]: 63% | inhibition in vivo at 5 mg/kg [23]: 69% | Activity [24]: Active | inhibition in vivo at 5 mg/kg [25]: 69.5% | inhibition in vivo at 10 mg/kg [29]: 85%
